Source: PubChem BioAssay
An excerpt weighted towards active compounds, which were near 3.5% of everything screened.
MrgX1 agonist: agonists of human MrgX1 receptor. Q96LB2. AID 588627. MrgX1-HEK293 cells, Fluo-4 calcium fluorescence, agonist mode; hits give high values. B-score at 10 µM. 0.44% of 310,000 active;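 active = calcium response B-score plate-corrected fluorescence ratio at least 3 library SD, with starting fluorescence B-score inside 5 SD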
Target sequence (Q96LB2 whole entry, looked up): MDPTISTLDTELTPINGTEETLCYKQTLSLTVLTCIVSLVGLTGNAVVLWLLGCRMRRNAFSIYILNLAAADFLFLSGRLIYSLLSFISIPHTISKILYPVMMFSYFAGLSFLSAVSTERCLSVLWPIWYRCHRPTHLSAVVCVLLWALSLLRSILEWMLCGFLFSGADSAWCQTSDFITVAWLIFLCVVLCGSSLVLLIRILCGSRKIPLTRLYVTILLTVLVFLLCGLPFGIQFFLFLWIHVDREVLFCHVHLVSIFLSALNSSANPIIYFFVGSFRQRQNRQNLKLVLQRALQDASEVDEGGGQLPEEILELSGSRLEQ
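Assay system: stable human MrgX1 HEK293 cell line. Quantity: 15,000 cells per well. Schedule: cells plated overnight, dye loaded 0.5 h 37 °C, 0.5 h room temperature. Detection: Fluo-4 NW calcium-flux fluorescence, kinetic read. Read-out basis: peak-minus-minimum fluorescence over baseline, converted to B scores. Control set: positive and negative control wells on each plate.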
RGS4 block: inhibitors of human RGS4; HEK293 M3R/RGS4 inducible, Fluo-4 calcium flux; hits give high values; triggered by carbachol at its EC20; 0.45% of 310,000 active; AID 463165; B-score at 10 µM;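 active = B-score, a plate-corrected calcium signal, over three deviations above library mean, with baseline fluorescence within five deviations of library mean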;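 also: RGS4 expression induced by doxycycline in cells with stable M3 receptor; B-score is computed from the integrated fluorescence ratio over baseline after carbachol; higher B-score means a larger calcium signal and so more RGS4 inhibition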
Target sequence (P49798 whole entry, looked up): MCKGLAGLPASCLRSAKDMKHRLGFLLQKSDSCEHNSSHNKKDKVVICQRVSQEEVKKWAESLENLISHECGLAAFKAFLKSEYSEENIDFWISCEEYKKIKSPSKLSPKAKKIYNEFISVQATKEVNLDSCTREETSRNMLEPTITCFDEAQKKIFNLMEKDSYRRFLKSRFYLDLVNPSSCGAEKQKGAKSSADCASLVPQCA
MrgX1 PAM: human MrgX1 positive allosteric modulation, primary screen; Q96LB2; MrgX1-HEK293, Fluo-4 calcium flux, FDSS; hits give high values; 0.63% of 310,000 active; AID 588675; B-score at 10 µM;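 active = plate-corrected calcium response at least 3 library SD above typical, normal starting fluorescence, not activating the receptor alone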;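 also: compound read alongside a low EC10 to EC30 dose of BAM8-22 agonist; peak minus trough fluorescence over baseline measured at the second addition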
RGS4 pot: RGS4 potentiation or activation; AID 463111; HEK293 M3R/inducible RGS4, carbachol calcium flux Fluo4; hits give low values; 0.92% of 310,000 active; B-score at 10 µM;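 active = B-score of the integrated calcium signal more than 4 SD below the library mean, with starting fluorescence not abnormally high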;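 also: negative B-score means reduced calcium response which marks RGS4 activation or potentiation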
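Assay system: HEK293 FlpIn-TREx cells, stable M3R, doxycycline-inducible RGS4 / Probe or stimulus: carbachol, ECmax concentration / Times: overnight RGS4 induction, 30 min dye load 37 °C, 20 min compound RT / Signal: kinetic calcium fluorescence imaging with Fluo4-AM dye, 2 µM / Measure: Agonist-evoked peak-minus-minimum fluorescence over baseline, integrated ratio, B score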
MrgX1 antag: human MrgX1 receptor antagonism, primary screen; Q96LB2; MRGX1-HEK293 calcium flux, Fluo-4, BAM8-22 antagonism; hits give low values; B-score at 10 µM; 1.3% of 310,000 active;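 active = calcium-response B-score plate-corrected more than 3 library SD below zero, starting fluorescence within 5 deviations, no agonist response on first addition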;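 also: peak minus trough fluorescence over baseline after final BAM8-22 challenge near maximal dose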
RGS4 inh valid: validation of RGS4 inhibitors; shares compounds with RGS4 block; HEK293 M3R/RGS4, carbachol calcium Fluo-4 fluorescence; carbachol added at its EC20; 0 = buffer wells, 100 = carbachol control; calcium response, % at 10 µM; 65% of 1,700 active;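 active = duplicate-averaged calcium response above the buffer-only control mean plus 5 SD of those controls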;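 also: integrated fluorescence ratio F max minus min over baseline F0; higher response in RGS4-induced cells means RGS4 inhibition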
M3R Ca ctr: checks RGS4 inhibitor effects in non-induced HEK293 M3R cells | activity (percent), % at 10 µM | 20% of 1,900 active | carbachol calcium Fluo-4; submaximal (EC20) carbachol stimulus; buffer wells 0%, carbachol control wells 100% | shares compounds with RGS4 block | AID 493000; call rule not given here;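 also: RGS4 induction absent so cells express M3R without RGS4; higher means more calcium signal and flags a non-specific hit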
M3R basal Ca ctr: signal in non-induced cells without carbachol, RGS4 inhibitor counter-screen | HEK293 M3R/RGS4 non-induced, Fluo-4 calcium, no carbachol; normalised: buffer wells 0%, carbachol wells 100% | calcium response (agonist-mode artifact), % at 10 µM | AID 493001 | shares compounds with RGS4 block | 22% of 1,900 active;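 active = duplicate-averaged calcium rise in uninduced cells above buffer wells' mean plus 5 SD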
Active calls of the source: *; i = inactive; . = no result shown.

SMILES	MrgX1 agonist	RGS4 block	MrgX1 PAM	RGS4 pot	MrgX1 antag	RGS4 inh valid	M3R Ca ctr	M3R basal Ca ctr
CN1CCN(S(=O)(=O)c2cccc(C(=O)NCc3ccccc3Cl)c2)CC1	i	i	i	i	i	.	.	.
COc1ccc(C(=O)CCS(=O)(=O)c2ccc(C)cc2)cc1OC	i	29*	i	i	i	80%*	58%*	20%*
CCCCn1c(=O)[nH]c(=O)c2c1nc(Cn1ncc(Cl)c(Cl)c1=O)n2CCC	i	21*	i	i	i	34%*	56%*	i
CCOc1cccc(-c2c(C(=O)N/N=C/c3ccc(C)o3)nnn2-c2nonc2N)c1	i	i	i	i	i	i	i	i
CCOC(=O)C1=C(C)N=c2s/c(=C/c3cccc(OCC(=O)O)c3)c(=O)n2C1c1ccc(F)cc1 (stereo unspecified)	i	i	i	i	i	.	.	.
O=C(Nc1cccc(Br)c1)c1cc(S(=O)(=O)N2CCOCC2)cs1	i	i	i	i	i	.	.	.
O=C(CSc1nnc(-c2ccccn2)o1)Nc1ccc(F)cc1	i	i	i	i	i	.	.	.
CNc1nc(N)c([N+](=O)[O-])c(NC2CCCCC2)n1	i	6*	i	i	i	32%*	39%*	i
CC(C)(C)c1ccc(Cn2nnc3c(=O)[nH]c(C4CCN(C(=O)c5ccco5)CC4)nc32)cc1	.	i	.	i	.	.	.	.
O=C1NN(c2ccccc2)C(=O)/C1=C/c1ccc(Sc2cccc3ccccc23)o1	i	12*	i	i	i	i	i	i
Clc1ccc2[nH]c3c(c2c1)CCc1cn[nH]c1-3	i	11*	i	i	i	75%*	40%*	27%*
CN(C)c1ccc(C(C[N+](=O)[O-])c2c(N)n(C)c(=O)n(C)c2=O)c(F)c1C#N (stereo unspecified)	31*	22*	i	i	i	62%*	i	i
CCCC1S/C(=N/N=C/c2cccs2)NC1=O (stereo unspecified)	i	i	i	i	i	.	i	i
COc1ccc(-c2csc(NC(=O)c3ccccc3C(=O)O)n2)cc1	i	i	i	i	i	.	.	.
CC(C)(C)c1ccc2c(c1)N(CC(=O)N1CCCC1)C(=O)CO2	i	i	i	i	i	.	.	.
O=C(Nc1nc(-c2ccc(-c3ccccc3)cc2)cs1)C1=COCCO1	i	i	i	i	i	.	i	i
CCOc1ccc(CSC2=NCCN2)cc1[N+](=O)[O-]	i	i	i	i	i	.	.	.
O=C(/C=C/c1ccc(Cl)cc1)c1ccc([N+](=O)[O-])o1	i	7.9*	i	i	i	8.5%*	i	i
COCc1cc(CNC(=O)C2CCC(=O)N(Cc3ccccc3F)C2)[nH]n1 (stereo unspecified)	i	i	i	i	i	.	.	.
Cn1cc(C(C[N+](=O)[O-])c2ccccc2)c2ccccc21 (stereo unspecified)	i	i	i	i	i	.	.	.
CCN1CCSc2ccc(C(=O)NCc3ccc(OC(C)C)cc3)cc21	i	i	i	i	i	.	.	.
COc1ccc(OC)c(S(=O)(=O)N2CCCC(C(=O)N3CCCC3)C2)c1 (stereo unspecified)	i	i	i	i	i	i	i	i
COc1cnc(-c2ccccn2)nc1Oc1ccc(Cl)c2ccccc12	i	10*	i	i	i	16%*	i	i
COc1ccc(/C=C/C(=O)c2c(O)ccc3c(C)cc(=O)oc23)cc1	i	i	i	i	i	i	i	i
Cc1cccc(C(=O)NCCNc2nc3cc(C)c(C)cc3cc2C)c1	i	i	i	i	i	i	i	i
SMILES	MrgX1 agonist	RGS4 block	MrgX1 PAM	RGS4 pot	MrgX1 antag	RGS4 inh valid	M3R Ca ctr	M3R basal Ca ctr
CC(C)c1nnc(NC(=O)COc2ccccc2[N+](=O)[O-])s1	i	i	i	i	i	.	.	.
CCN(CC)CCNC(=O)c1ccc(NC(=O)Cc2ccccc2F)cc1	i	i	i	i	i	.	.	.
O=C(N/N=C/c1ccc(O)cc1O)/C(=C/c1ccccc1)CCO	i	9.6*	i	i	i	53%*	38%*	i
CCOC(=O)C(=Cc1cc(=O)c(OC)co1)C(=O)OCC	.	8*	.	i	.	15%*	i	14%*
Cc1[nH]n(-c2ccccc2)c(=O)c1C(C[N+](=O)[O-])c1ccc(F)cc1 (stereo unspecified)	i	i	i	i	i	.	i	7.5%*
COc1ccc(CNc2nc(-c3ccccc3)nn2C(=O)c2ccc([N+](=O)[O-])cc2)cc1	i	i	i	i	i	.	.	.
CCC(C)Oc1ccc(/C=C/c2[nH]c(=O)[nH]c(=O)c2[N+](=O)[O-])cc1OC (stereo unspecified)	i	5.6*	i	i	i	10%*	i	76%*
Cc1cc(C)n(CC(O)Cn2c3ccc(Cl)cc3c3cc(Cl)ccc32)c(=O)n1 (stereo unspecified)	i	8*	i	i	i	25%*	i	i
CCN(CC)Cc1nc2c(c(=O)[nH]1)C1(CCCCC1)Cc1ccccc1-2	i	i	i	i	i	.	.	.
CSCCC(=O)NC1CCCN(CCc2ccccc2)C1 (stereo unspecified)	i	i	i	i	i	.	.	.
CC(C)Cc1nnc(NC(=O)c2cc(-c3ccncc3)nc3ccccc23)s1	i	i	i	i	i	.	i	i
Cc1ccc(Cn2c(=N)n(CC(=O)c3ccccc3)c3ccccc32)cc1	i	5.3*	i	i	i	24%*	34%*	31%*
